This is a sample that favours compounds with a hit; in the whole collection about 2% have one here.
SIAE primary – blocks human sialic acid acetylesterase; SIAE FP-Rh probe binding, fluorescence polarization; Q9HAT2; inhibition, % at 9.66 µM; hit rate 0.69% among 370,000;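 active = inhibition above a cutoff: mean of compounds within the control limits plus 3 SD of those, cut at about 17% in these data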;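 note: 0% = plate median of compound wells and 100% = probe without SIAE protein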
Target sequence (Q9HAT2 whole entry, looked up): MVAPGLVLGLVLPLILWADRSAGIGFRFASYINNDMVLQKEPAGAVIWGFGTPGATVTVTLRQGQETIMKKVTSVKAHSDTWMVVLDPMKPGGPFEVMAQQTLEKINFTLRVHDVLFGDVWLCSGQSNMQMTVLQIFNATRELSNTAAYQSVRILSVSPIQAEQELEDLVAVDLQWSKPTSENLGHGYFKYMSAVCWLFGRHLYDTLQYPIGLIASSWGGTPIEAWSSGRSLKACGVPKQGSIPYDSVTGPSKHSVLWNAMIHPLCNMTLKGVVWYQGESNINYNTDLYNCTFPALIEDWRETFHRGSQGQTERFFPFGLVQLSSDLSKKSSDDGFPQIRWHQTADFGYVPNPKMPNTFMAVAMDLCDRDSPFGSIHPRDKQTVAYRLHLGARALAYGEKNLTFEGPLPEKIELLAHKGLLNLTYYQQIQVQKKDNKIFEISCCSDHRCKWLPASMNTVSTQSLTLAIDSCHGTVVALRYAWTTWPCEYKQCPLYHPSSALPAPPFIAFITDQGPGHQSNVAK
mABHD4 FP – inhibits mouse alpha/beta hydrolase domain 4; Q8VD66; purified mABHD4, FP-Rh probe fluorescence polarization; inhibition, % at 8.92 µM; hit rate 0.54% among 370,000;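 active = inhibition exceeding the mean over every tested compound plus 3 SD, cut at about 30% in these data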;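 note: 0% = plate median of compound wells and 100% = S159A mutant with DMSO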
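Doses – 8.92 µM, single dose · Material – wild-type mouse ABHD4 protein · Replication – single well per compound (singlicate) · Measure – percent inhibition of probe binding, normalized to plate controls · Schedule – 45 min compound pre-incubation plus 60 min probe step, 25 °C · Detection – fluorescence polarization with parallel and perpendicular emission, 525/598 nm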
TDP2 absorb – TDP2 (human) inhibition, absorbance primary screen. recombinant TDP2, T5PNP hydrolysis, p-nitrophenol absorbance 415 nm. inhibition, % at 12.8 µM. AID 720702. hit rate 0.34% among 370,000. O95551;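 active = inhibition above the mean of all tested compounds plus 3 SD, set per campaign, cut at about 25% in these data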;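 note: 0% = DMSO with enzyme and 100% = buffer with substrate but no TDP2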
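Material: recombinant human TDP2; quantity: TDP2 enzyme at 120 nM final; medium: Tris-HCl pH 7.5 with MgCl2; compound: single concentration, 12.8 µM nominal, with 1% DMSO; incubation: 2 h enzyme incubation at 37 °C; signal: epi absorbance; measure: percent inhibition; benchmarks: high control without enzyme, low control DMSO plus TDP2; repeats: singlicate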
TCR CD3 inh – inhibitors of human TCR-CD3 interaction; TAMRA-labeled TCR probe fluorescence, biochemical; inhibition, % at 9.4 µM; hit rate 0.37% among 360,000; AID 651800; in the data active = inhibition above about 19%;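 note: recombinant mutant TCR 2C K166C tagged with TAMRA read by polarization; 0% = receptor in buffer alone and 100% = receptor with positive control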
HTRA1 inh – blocks human HTRA1 serine peptidase; inhibition, % at 5.96 µM; hit rate 0.5% among 340,000; Q92743; recombinant HTRA1, FP-rhodamine activity-based probe, fluorescence polarization; AID 504803; in the data active = inhibition above about 36%;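 note: 0% = enzyme with DMSO and 100% = wells lacking enzyme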
PAD4 FP inh – blocks human protein arginine deiminase 4; hit rate 0.41% among 330,000; AID 485272; recombinant PAD4, RCA probe fluorescence polarization; inhibition, % at 6.36 µM;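 active = percent inhibition above a cutoff equal to the mean of all tested compounds plus 3 SD, cut at about 15% in these data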;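 note: 0% = PAD4 with RCA probe and DMSO and 100% = probe without PAD4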
PAD4 FP conf – confirmation of human PAD4 inhibitors. shares compounds with PAD4 FP inh. recombinant PAD4, RCA probe fluorescence polarization. inhibition, % at 6.36 µM. hit rate 28% among 1,200. AID 488796;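 active = mean inhibition across replicates above the hit cutoff set by the earlier primary screen, cut at about 15% in these data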;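 note: inhibitors block active-site labeling by the probe so polarization falls; 0% = PAD4 with probe and DMSO and 100% = probe without PAD4 enzyme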
Numbers without * were called inactive.

What do the screens show for `C=CCN(C(=O)c1csnn1)C(C(=O)NCc1ccc(F)cc1)c1ccc(F)cc1` (centres undefined)?
SIAE primary: -5; mABHD4 FP: -2; TDP2 absorb: 10; TCR CD3 inh: 3; HTRA1 inh: 2; PAD4 FP inh: 15*; PAD4 FP conf: -7

Results for CN=c1sc2c(n1C)C(=O)c1ccccc1C2=O ?
SIAE primary: 9; mABHD4 FP: 15; TDP2 absorb: 35*; TCR CD3 inh: -4; HTRA1 inh: 4

What do the screens show for `CC1=NN(c2ccc(Cl)cc2)C(=O)C1C(c1cccc(O)c1)c1c(C)[nH]n(-c2ccc(Cl)cc2)c1=O` (centres undefined)?
HTRA1 inh: 21; PAD4 FP inh: 73*; PAD4 FP conf: -4

How did COc1ccc(Nc2cc(C)c3c(O)cccc3n2)cc1 do in these assays?
SIAE primary: 10; mABHD4 FP: 19; TDP2 absorb: 3; TCR CD3 inh: 6; HTRA1 inh: 7; PAD4 FP inh: -6

How did COc1ccc(C(N)c2nccc3cc(OC)c(OC)cc23)cc1OC (centres undefined) do in these assays?
HTRA1 inh: 15; PAD4 FP inh: 22*; PAD4 FP conf: -1

What do the screens show for `CNC(=O)c1cc(Oc2ccc(NC(=O)Nc3ccc(Cl)c(C(F)(F)F)c3)cc2)ccn1`?
SIAE primary: -215; mABHD4 FP: -171; TDP2 absorb: 0; TCR CD3 inh: 18; HTRA1 inh: -125; PAD4 FP inh: -6

How did COC/C=C/C1=CC2=CC(=O)C(C)(OC(=O)c3cnc4ccccc4n3)C(=O)C2=CN1CC1CC1 (centres undefined) do in these assays?
HTRA1 inh: 14; PAD4 FP inh: 24*; PAD4 FP conf: 3

How did C=CCN1C=C2C(=O)C(C)(OC(=O)CCC(=O)OC)C(=O)C=C2C=C1C1CC1 (centres undefined) do in these assays?
SIAE primary: -6; mABHD4 FP: 13; TDP2 absorb: 4; TCR CD3 inh: 8; HTRA1 inh: 10; PAD4 FP inh: 17*; PAD4 FP conf: -11

How did COc1ccc(-c2csc3ncnc(N4CCN(S(=O)(=O)c5cccc(Br)c5)CC4)c23)cc1 do in these assays?
SIAE primary: -4; mABHD4 FP: 2; TDP2 absorb: 5; TCR CD3 inh: 6; HTRA1 inh: 0; PAD4 FP inh: -2

What do the screens show for `Cc1c(Br)c(=O)oc2c(Br)c(O)ccc12`?
SIAE primary: -4; mABHD4 FP: 2; TDP2 absorb: -3; TCR CD3 inh: 2; HTRA1 inh: 1; PAD4 FP inh: 2

How did Cc1ccc(OCCCNC2CCCC2)cc1 do in these assays?
SIAE primary: 5; mABHD4 FP: 10; TDP2 absorb: 7; TCR CD3 inh: -5; HTRA1 inh: 0; PAD4 FP inh: 17*; PAD4 FP conf: 5

Results for COC/C=C/C1=CC2=CC(=O)C(C)(OC(=O)c3cnc4ccccc4n3)C(=O)C2=CN1C1CC1 (centres undefined) ?
SIAE primary: 10; mABHD4 FP: 20; TDP2 absorb: 14; TCR CD3 inh: 1; HTRA1 inh: 8; PAD4 FP inh: 9

What do the screens show for `Cc1ccccc1NC(=O)COC(=O)CCc1nc2ccccc2c(=O)[nH]1`?
SIAE primary: -7; mABHD4 FP: -2; TDP2 absorb: -5; TCR CD3 inh: 4; HTRA1 inh: 6; PAD4 FP inh: -2

Results for COc1ccc(-c2ccc(/C=N/N3C(=O)C4C5C=CC(C6CC56)C4C3=O)o2)c([N+](=O)[O-])c1 (centres undefined) ?
SIAE primary: 2; mABHD4 FP: -7; TDP2 absorb: -1; TCR CD3 inh: 16; HTRA1 inh: -7; PAD4 FP inh: 0

Results for O=C(NC1CCCCC1)C(c1cccs1)N(CCCN1CCOCC1)C(=O)c1ccc(-c2ccccc2)[nH]1 (centres undefined) ?
SIAE primary: 0; mABHD4 FP: 6; TDP2 absorb: 9; TCR CD3 inh: -6; HTRA1 inh: -15; PAD4 FP inh: 63*; PAD4 FP conf: -5

Results for O=C(N=Nc1c(O)[nH]c2ccccc12)c1ccc2c(c1)OCO2 ?
SIAE primary: -4; mABHD4 FP: 5; TDP2 absorb: 7; TCR CD3 inh: -3; HTRA1 inh: 7; PAD4 FP inh: -2

How did Cc1ccc(S(=O)(=O)/N=C2/C=C(Sc3ncn[nH]3)C(=O)c3ccccc32)c(C)c1 do in these assays?
PAD4 FP inh: 16*

What do the screens show for `CCOC(=O)C1CCN(C(=O)Nc2ccc3nc(-c4ccco4)c(-c4ccco4)nc3c2)CC1`?
HTRA1 inh: 45*; PAD4 FP inh: -3

What do the screens show for `COCCOc1ccc(C(F)(F)F)cc1NC(=O)CN1C(=O)NC(C)(c2ccc3c(c2)OCO3)C1=O` (centres undefined)?
SIAE primary: -3; mABHD4 FP: -29; TDP2 absorb: -17; TCR CD3 inh: -7; HTRA1 inh: -7; PAD4 FP inh: 3

How did CCOc1ccc2c(c1)-c1c(ssc1=S)C(C)(C)N2C(=O)c1ccco1 do in these assays?
SIAE primary: 9; mABHD4 FP: 6; TDP2 absorb: -15; TCR CD3 inh: -1; HTRA1 inh: 1; PAD4 FP inh: 17*; PAD4 FP conf: 16*

How did Clc1ccc(-c2nc3ccccn3c2CN2CCCCC2)cc1 do in these assays?
SIAE primary: 4; mABHD4 FP: -3; TDP2 absorb: -3; TCR CD3 inh: -6; HTRA1 inh: -6; PAD4 FP inh: -3

What do the screens show for `O=C(NN=C1CCCC1)c1ccc(Cl)cc1`?
SIAE primary: 0; mABHD4 FP: -5; TDP2 absorb: -15; TCR CD3 inh: 3; HTRA1 inh: 5; PAD4 FP inh: -7

Results for Cc1ccccc1C1CC(=O)Oc2cc(O)ccc21 (centres undefined) ?
HTRA1 inh: 53*; PAD4 FP inh: 82*; PAD4 FP conf: 78*

What do the screens show for `Cc1ccc(C)c(S(=O)(=O)Nc2cc(SCC(=O)O)c(O)c3ccccc23)c1`?
HTRA1 inh: 45*; PAD4 FP inh: 33*

How did CCCCC1OC23CCCCC2C(C#N)(C#N)C1(C#N)C(=N)O3 (centres undefined) do in these assays?
SIAE primary: 11; mABHD4 FP: 24; TDP2 absorb: 2; TCR CD3 inh: 18; HTRA1 inh: 17; PAD4 FP inh: 25*; PAD4 FP conf: 17*

What do the screens show for `CCN(C(=O)COC(=O)c1ccccc1Cc1ccccc1)C1CCS(=O)(=O)C1` (centres undefined)?
SIAE primary: -1; mABHD4 FP: -2; TDP2 absorb: -3; TCR CD3 inh: -3; HTRA1 inh: -5; PAD4 FP inh: 0

How did NC(=O)N/N=C1\c2ccccc2-c2c(C(N)=O)cccc21 do in these assays?
SIAE primary: 1; mABHD4 FP: 0; TDP2 absorb: 1; TCR CD3 inh: 2; HTRA1 inh: -5; PAD4 FP inh: 1

Assay outcomes (PubChem BioAssay)
